Sampled rows, rich in hits. Any-hit rate of the full collection: about 1.8%.
LANA-H2B inh = blocks KSHV LANA binding to histone H2A/H2B; Q9QR71; cell-free LANA-H2A/H2B peptide, fluorescence polarization; inhibition, % (concentration not given with the values); actives 0.6% (n = 320,000); in the data active = inhibition mostly above about 10%, no sharp cut-off; inactive = mostly below about 6.7%
HDAC3 inh = blocks human histone deacetylase 3; O15379; recombinant HDAC3, fluorogenic peptide/trypsin coupled, fluorescence; inhibition, % at 8.3 µM; actives 0.15% (n = 320,000); AID 2718; in the data active = inhibition above about 26%, passing the limit was not always enough
AI-2 QS modul = modulators of Vibrio harveyi AI-2 quorum sensing system. Vibrio harveyi JMH597 AI-2 luminescence/OD600 ratio, 9 h; stronger effect = lower value; strain lacks LuxN and CqsS sensors; 0 = neutral-control median. activity change, % at 7.5 µM. actives 0.4% (n = 300,000); in the data active = activity change below about -75%, passing the limit was not always enough;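 also: luminescence divided by OD600 gain over 9 h not by final OD600 alone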
A1 inh = inhibitors of the anti-apoptotic protein A1, read as caspase activation. MEF A1-2A-BIM cells, Caspase-Glo 3/7 luminescence, 3 h; percent of clofoctol response, vehicle zero. caspase activation, % (test concentration not listed). actives 0.066% (n = 330,000). AID 2462;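 active = over half of replicate activation scores above 10%, or exactly half above 10 with the replicate mean above 10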
ATG4B inhibitor = ATG4B (human) cysteine protease inhibition; Q9Y4P1; ATG4B cleavage of LC3-PLA2, NBD-HPC fluorescence, 1 h; inhibition, % at 8.33 µM; actives 0.51% (n = 340,000); in the data active = inhibition above about 40%
Target sequence (Q9Y4P1 whole entry, looked up): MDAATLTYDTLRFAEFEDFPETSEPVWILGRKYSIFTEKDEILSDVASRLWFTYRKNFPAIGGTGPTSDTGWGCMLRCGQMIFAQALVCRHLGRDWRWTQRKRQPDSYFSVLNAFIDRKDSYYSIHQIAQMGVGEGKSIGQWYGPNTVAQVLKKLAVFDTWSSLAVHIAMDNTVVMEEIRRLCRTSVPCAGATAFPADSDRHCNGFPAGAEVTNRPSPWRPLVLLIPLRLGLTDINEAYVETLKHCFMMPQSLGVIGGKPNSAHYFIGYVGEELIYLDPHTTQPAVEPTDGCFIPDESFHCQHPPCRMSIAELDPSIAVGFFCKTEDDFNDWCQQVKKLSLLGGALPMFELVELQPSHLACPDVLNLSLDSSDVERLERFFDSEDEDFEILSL
HKDC1 inhibitor = HKDC1 (human) hexokinase inhibition. AID 493160. inhibition, % at 20 µM. recombinant HKDC1, G6PDH/diaphorase resazurin coupled fluorescence. actives 0.16% (n = 340,000);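 active = inhibition above about 35% when tested at 20 µM, limit read from the data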;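 also: plate controls were DMSO wells with enzyme for no effect and DMSO wells lacking enzyme for full effect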
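Assay system – recombinant HKDC1 (HK5) hexokinase enzyme, produced in-house · Input – HKDC1 at 5 µg/mL · Reagent – glucose plus 1 mM ATP as hexokinase substrates · Timing – 90 min reaction incubation at room temperature, dark · Measured by – G6PDH/diaphorase-coupled fluorescence, 1 mM NADP, 100 µM resazurin, 525/613 nm · Benchmarks – DMSO-enzyme wells negative, buffer-substituted wells positive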
Starred values were filed as active, the others as inactive; i = inactive; ? = inconclusive; . = no result shown; + = active, no number; ! = a repeat was not active.

SMILES | LANA-H2B inh | HDAC3 inh | AI-2 QS modul | A1 inh | ATG4B inhibitor | HKDC1 inhibitor
COc1ccc(-c2nnc(SCC(=O)NC3CC3)o2)cc1 | -1.2 | 2.4 | . | -0.2 | -1.5 | 3.0
C=C1c2cccc(O)c2C(O)=C2C(=O)[C@]3(O)C(O)=C(C(N)=O)C(=O)[C@@H](N(C)C)[C@@H]3[C@@H](O)[C@H]12 | 0.7 | 8.5 | -83.3* | 0.3 | -23.4 | 7.1
COc1ccc(CN2CCC3CC2c2cc(Cl)ccc23)cc1 (stereo not given) | . | . | . | . | 7.0 | -0.5
O=C(N/C(=C\c1ccc(Br)cc1)C(=O)N1CCCC1)c1ccccc1F | 0.9 | -5.5 | 11.8 | -0.1 | 2.5 | -5.2
O=C1c2ccccc2C(=O)C1(O)O | 30.5* | 9.4 | . | -0.1 | . | .
O=C(CN1C(=O)NC2(CCCCCCC2)C1=O)Nc1c(Cl)cccc1Cl | -0.4 | -16.3 | . | -0.4 | -10.3 | -5.0
OC(CNCCC1C=Nc2ccccc21)Cn1c2ccc(Cl)cc2c2cc(Cl)ccc21 (stereo not given) | -1.3 | 45.9* | 54.9 | 2.5 | 2.5 | 10.4
COc1ccc2c3c(cccc13)C(=O)N(O)C2=O | -2.3 | -0.3 | 44.5 | 0.0 | 12.1 | 0.1
CC(=O)N1CC(=O)N=C1SCC(=O)Nc1nc(C)c(-c2ccccc2)s1 | -1.4 | 25.8* | 24.7 | 0.7 | 4.1 | -19.6
O=c1[nH]c2cc3c(cc2cc1CN(CCc1ccccc1)C(=S)NCCCN1CCOCC1)OCCO3 | . | . | . | . | -7.5 | -3.5
N/C(=N\OC(=O)COc1ccc(Cl)cc1)c1cccnc1 | . | . | ? | -0.6 | -4.8 | -8.6
CCCCOc1ccc(/C=C2/Sc3ccccc3C2=O)cc1 | -16.9 | 0.2 | 8.6 | 2.0 | 11.5 | 10.0
O=C(NCCc1ccccc1)c1cnc2n(c1=O)CCS2 | 12.5* | ? | 1.5 | -0.2 | 2.8 | -9.3
CCC(=O)N1CCCN(S(=O)(=O)c2ccc(C)cc2)C1c1ccc(OC)cc1 (stereo not given) | -2.5 | 0.5 | -6.3 | -1.2 | -11.3 | -2.7
COC(=O)C(/C=N/OCc1ccc([N+](=O)[O-])cc1)NC(=O)c1cccc(Cl)c1 (stereo not given) | 1.9 | 44.3* | 36.0 | -0.6 | -4.7 | -6.2
O=C1c2cccc(NCCCNCCO)c2C(=O)c2cccc(NCCCNCCO)c21 | . | . | . | . | 3.7 | 15.6
C=CCC[C@H](Cc1ccc(F)cc1)C(=O)OC[C@@H](Cc1c[nH]c2ccccc12)NC(=O)[C@@H](CC=C)CC(=O)N[C@@H](CO)Cc1ccccc1 | -4.9 | 9.7 | . | -1.3 | -18.4 | 3.5
CCCCN1CC(COCc2ccccc2)Oc2cc(Br)ccc2S1(=O)=O (stereo not given) | . | . | . | . | -6.8 | -0.5
O=C(/C=C/c1ccccc1)NC(NC(=S)Nc1ccc(Cl)cc1)C(Cl)(Cl)Cl (stereo not given) | -3.6 | -2.8 | 16.0 | 0.2 | 16.4 | -3.4
COC(=O)c1cc2n(n1)CCN(Cc1ccc(C)cc1)C2=O | -1.3 | -4.9 | -6.2 | -0.1 | -1.2 | -5.3
O=S(=O)(NCCCCCNS(=O)(=O)c1ccccc1)c1ccccc1 | 15.7*! | 3.5 | 14.2 | 0.5 | -8.8 | -7.2
Cc1ccc(S(=O)(=O)NNC(=O)CCCCC(=O)NNS(=O)(=O)c2ccc(C)cc2)cc1 | 7.7* | -2.5 | 13.9 | -1.1 | -10.1 | -9.5
CCCCCC(=O)N(O)C1CC(=O)N(c2ccccc2)C1=O (stereo not given) | -2.9 | 75.4* | 16.6 | 0.7 | 10.1 | 3.7
NC(=O)C1C2C=CC(C2)C1c1ccccc1 (stereo not given) | . | . | . | . | 4.2 | -6.4
O=C(CC(=O)N1CCOCC1)N1CCOCC1 | . | . | . | . | -8.7 | -0.8
SMILES | LANA-H2B inh | HDAC3 inh | AI-2 QS modul | A1 inh | ATG4B inhibitor | HKDC1 inhibitor
CC(C)(C)[C@@H]1COC(=O)[C@H](Cc2ccc(F)cc2)C/C=C\C[C@@H](CC(=O)N(CCO)Cc2ccccc2)C(=O)N1 | -0.6 | 2.2 | . | 0.3 | 8.4 | -4.0
CC1CCC(NC(=O)c2ccc(/C=C3\Oc4ccccc4N(C)C3=O)cc2)CC1 (stereo not given) | . | . | 12.9 | . | . | .
Cc1cc2c(=O)n(Cc3ccco3)c(SCC(=O)c3ccc(Cl)s3)nc2s1 | 2.7 | 26.9* | 35.0 | -0.4 | -5.8 | 17.1
COc1ccc(Cc2nnc(NC(=O)c3ccc(OC)c(OC)c3)s2)cc1 | 1.7 | -7.1 | 24.5 | 0.4 | 8.2 | -1.3
COc1ccc(C2C(C(=O)N3CCN(C)CC3)c3cc(OC)c(OC)cc3C(=O)N2C)cc1 (stereo not given) | + | 6.7 | 18.6 | 0.3 | -4.9 | -4.2
CC(NC(=O)CNC(=O)c1sc2ccccc2c1Cl)c1cccnc1 (stereo not given) | 21.9* | 0.5 | . | -0.6 | 1.7 | 6.5
Cc1ccc(Cn2cccc2C2=NC(C)CO2)cc1 (stereo not given) | -5.3 | -2.9 | 11.6 | 0.8 | -8.4 | -1.6
O=C(NNC(=O)c1n[nH]c2ccccc12)c1ccccc1 | . | . | . | . | 6.2 | -7.6
Cc1ccccc1-c1cc(C(=O)NCc2cccc(C(F)(F)F)c2)n(CC2CC(c3cccnc3)=NO2)n1 (stereo not given) | 0.1 | 25.4* | . | 0.7 | 8.1 | 7.0
N#Cc1nccnc1S(=O)(=O)c1cccs1 | -1.5 | -0.8 | -132.0* | 0.8 | 3.7 | -2.7
Cn1c(CNC(=O)c2ccccc2F)nnc1SCCOc1ccccc1 | 0.4 | -4.1 | 17.2 | 0.7 | -1.3 | -2.3
COc1ccc(-c2cc(C(=O)N3CCN(c4ccccc4OC)CC3)no2)cc1 | 19.8* | 1.0 | . | 0.3 | -1.0 | -2.8
O=[N+]([O-])c1ccc(NN=Cc2cccc3ccccc23)nc1 | . | . | . | . | -8.8 | -6.3
CSc1sc(-c2n[nH]c(=S)n2C)c2c1C=CCC2 | 0.8 | 34.4* | 13.5 | 1.1 | -1.6 | 13.9
CCOc1cc(N2CCOCC2)c(OCC)cc1NC(=O)COC(=O)c1ccc(OC)c([N+](=O)[O-])c1 | . | . | . | . | -6.0 | -0.7
CC(=O)c1ccc(N2C(=O)CC(N3CCN(S(=O)(=O)c4ccc(C)c(C)c4)CC3)C2=O)cc1 (stereo not given) | 0.9 | -8.7 | . | -0.9 | -6.2 | -5.7
CSCCC(NC(=O)c1ccccc1Cl)C(=O)NCC(c1cccs1)N(C)C (stereo not given) | . | . | . | . | -6.5 | 0.9
CC(C)Oc1ccc(S(=O)(=O)N2CCOCC2)cc1NC(=O)CN1C(=O)c2ccccc2C1=O | . | . | . | . | -12.5 | -3.9
C#CCN1C=CC(=O)[C@@H](OC(=O)Nc2ccc(Cl)cc2)[C@H]1c1ccccc1Br | . | . | . | . | -1.6 | -0.8
O=c1[nH]c(=S)ccn1C1OC(CO)C(O)C1O (stereo not given) | 0.0 | 4.6 | -90.7* | -0.2 | -10.3 | -6.8
COCCCn1c(Cc2ccccc2)nnc1SCC(=O)N1CCCCC1 | 79.4* | 3.5 | 11.2 | 1.2 | 8.4 | 5.2
CCCCCCC(=O)N(O)C1CC(=O)N(Cc2ccccc2)C1=O (stereo not given) | 3.6 | 77.8* | 26.7 | 0.5 | 5.5 | -9.6
CC1CCN(S(=O)(=O)c2ccc(NC(=O)CN3C(=O)NC(C)(c4ccccc4)C3=O)cc2)CC1 (stereo not given) | -4.6 | 2.9 | -78.6* | 0.0 | -23.9 | -1.1

Screens deposited in PubChem by several laboratories.
